ChEMBL document CHEMBL1255303, “In vitro and in vivo antifungal activities of T-2307, a novel arylamidine” (2008)
Starred links: 1 amine or outer side, 2 acyl side, 3 side chain; linkers in the order of their positions; H or OH if unused. Positions of bridges follow the written chain, without caps; N, C: chain ends. Non-standard residues stand in square brackets, D forms with d. Residues, ends and D or L forms follow the SMILES beside them. *: point of attachment. hTyr(3S-OH,4S-OH,3'-OSO3H) = N[C@H](C(=O)O)[C@H](O)[C@@H](O)c1ccc(O)c(OS(=O)(=O)O)c1; Orn(4R-OH,5R-OH) = O=C([C@H](C[C@@H](O)[C@@H](O)N[*:3])N[*:1])[*:2]; Pro(3S-OH,4S-Me) = C[C@H]1CN[C@H](C(=O)O)[C@H]1O; X1 = CCCCCOc1ccc(-c2cc(-c3ccc(C(=O)*)cc3)no2)cc1; Gln(3R-OH) = NC(=O)C[C@@H](O)[C@H](N)C(=O)O; Hyp = O=C(O)[C@@H]1C[C@@H](O)CN1

How the values were obtained:
Format in all cases: functional
Candida albicans [1] = test: Antifungal activity against Candida albicans ATCC 90028 after 48 hrs by broth microdilution method; details: ATCC 90028, 48 h
Summary of the method: (§1)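 CLSI M27-A2 (yeasts) / M38-A (moulds) broth microdilution in RPMI 1640 buffered to pH 7.0 with 0.165 M MOPS. Malassezia furfur got the same medium supplemented with glucose, bile salts, glycerol, glycerol monostearate and Tween 20. Final inoculum 0.65 × 10^3–2.5 × 10^3 CFU/ml for yeasts and 0.87 × 10^4–3.8 × 10^4 CFU/ml for filamentous fungi. Incubation at 35°C except M. racemosus and F. solani, which were held at 30°C.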

Candida dubliniensis = test: Antifungal activity against Candida dubliniensis ATCC MYA-577 after 48 hrs by broth microdilution method; details: ATCC MYA-577, 48 h; summary of the method: as §1
[2] = test system: Meyerozyma guilliermondii; test: Antifungal activity against Candida guilliermondii IFO 10279 after 48 hrs by broth microdilution method; details: IFO 10279, 48 h; summary of the method: as §1
Pichia kudriavzevii [3] = test: Antifungal activity against Candida krusei IFO 0584 after 48 hrs by broth microdilution method; details: IFO 0584, 48 h; summary of the method: as §1
Cryptococcus neoformans [4] = test: Antifungal activity against Cryptococcus neoformans ATCC 90112 after 72 hrs by broth microdilution method; details: ATCC 90112, 72 h
Summary of the method: (§2)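 CLSI M27-A2 (yeasts) or M38-A (A. fumigatus) broth microdilution in RPMI 1640 buffered to pH 7.0 with 0.165 M MOPS. Final inocula were 0.65–2.5 × 10^3 CFU/ml for yeasts and 0.87–3.8 × 10^4 CFU/ml for filamentous fungi. Incubation was at 35°C for about 48 h (72 h for C. neoformans). MIC was the lowest concentration giving a prominent (~50%) turbidity drop versus growth control; amphotericin B required complete inhibition.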

Cryptococcus neoformans [5] = test: Antifungal activity against Cryptococcus neoformans TIMM 0354 after 72 hrs by broth microdilution method; details: TIMM 0354, 72 h; summary of the method: as §2
Saccharomyces cerevisiae = test: Antifungal activity against Saccharomyces cerevisiae ATCC 24657 after 48 hrs by broth microdilution method; details: ATCC 24657, 48 h; summary of the method: as §1
Trichosporon asahii = test: Antifungal activity against Trichosporon asahii JCM 2466 after 48 hrs by broth microdilution method; details: JCM 2466, 48 h; summary of the method: as §1
Aspergillus fumigatus [6] = test: Antifungal activity against Aspergillus fumigatus IFM 46895 after 48 hrs by broth microdilution method; details: IFM 46895, 48 h; summary of the method: as §1
Scedosporium boydii = test: Antifungal activity against Pseudallescheria boydii NBRC 32229 after 72 hrs by broth microdilution method; details: NBRC 32229, 72 h; summary of the method: as §1
Rhizopus arrhizus = test: Antifungal activity against Rhizopus oryzae NBRC 31005 after 24 hrs by broth microdilution method; details: NBRC 31005, 24 h; summary of the method: as §1
Lichtheimia corymbifera = test: Antifungal activity against Absidia corymbifera NBRC 4009 after 24 hrs by broth microdilution method; details: NBRC 4009, 24 h; summary of the method: as §1
Candida albicans [7] = test: Antifungal activity against Candida albicans ATCC 64124 after 47 hrs by broth microdilution method; details: ATCC 64124, 47 h
Summary of the method: (§3)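 Fluconazole-resistant or susceptible-dose-dependent ATCC C. albicans strains were tested by CLSI M27-A2 broth microdilution in RPMI 1640–0.165 M MOPS, pH 7.0, with a final inoculum of 1.1–1.5 × 10^3 CFU/ml at 35°C for about 47 h. MIC was the lowest concentration with a prominent (~50%) turbidity decrease relative to growth control; amphotericin B was read at complete inhibition.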

Candida albicans [8] = test: Antifungal activity against Candida albicans ATCC 64550 after 47 hrs by broth microdilution method; details: ATCC 64550, 47 h
Summary of the method: (§4)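 Fluconazole-resistant or susceptible-dose-dependent C. albicans ATCC strains were tested by broth microdilution in RPMI 1640-MOPS. Inoculum was 1.1 × 10^3–1.5 × 10^3 CFU/ml, with incubation at 35°C for about 47 h. Yeast MIC was read as about 50% turbidity decrease relative to growth control, except amphotericin B, read at complete inhibition.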

Candida albicans [9] = test: Antifungal activity against Candida albicans ATCC 96901 after 47 hrs by broth microdilution method; details: ATCC 96901, 47 h; summary of the method: as §3
Candida albicans [10] = test: Antifungal activity against Candida albicans ATCC MYA-574 after 47 hrs by broth microdilution method; details: ATCC MYA-574, 47 h; summary of the method: as §4
Candida albicans [11] = test: Antifungal activity against Candida albicans ATCC MYA-575 after 47 hrs by broth microdilution method; details: ATCC MYA-575, 47 h; summary of the method: as §3
Pichia kudriavzevii [12] = test: Antifungal activity against Candida krusei clinical isolates after 48 hrs by broth microdilution method
Summary of the method: (§5)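 Japanese hospital Candida isolates were tested by CLSI M27-A2 broth microdilution in RPMI 1640–MOPS, pH 7.0, with inocula of 0.57–2.5 × 10^3 CFU/ml at 35°C for about 48 h. Inocula came from 24-h potato dextrose agar cultures. MIC was the lowest concentration with about 50% turbidity reduction versus growth control (complete inhibition for amphotericin B). Range, MIC50 and MIC90 were reported.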

Candida parapsilosis = test: Antifungal activity against Candida parapsilosis clinical isolates after 48 hrs by broth microdilution method; details: Lodderomyces parapsilosis; summary of the method: as §5
Candida tropicalis = test: Antifungal activity against Candida tropicalis clinical isolates after 48 hrs by broth microdilution method
Summary of the method: (§6)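 Clinical isolates from Japanese hospitals or culture collections were tested by broth microdilution in RPMI 1640-MOPS. Inoculum was 0.57 × 10^3–2.5 × 10^3 CFU/ml for yeasts and 0.4 × 10^4–3.3 × 10^4 CFU/ml for filamentous fungi. Incubation was at 35°C for about 48 h, or 72 h where footnoted. Results were summarised as MIC range, MIC50 and MIC90.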

Cryptococcus neoformans [13] = test: Antifungal activity against Cryptococcus neoformans clinical isolates after 72 hrs by broth microdilution method; summary of the method: as §6
Aspergillus fumigatus [14] = test: Antifungal activity against Aspergillus fumigatus clinical isolates after 48 hrs by broth microdilution method; summary of the method: as §6
Aspergillus fumigatus [15] = test: Antifungal activity against Aspergillus fumigatus IFM 46895 infected ICR mouse after 6 days; details: IFM 46895, 144 h
Summary of the method: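 Male ICR mice, 4 weeks old and SPF, were made neutropenic with intraperitoneal cyclophosphamide. The schedule was 200 mg/kg on day −3 (day −4 for Cryptococcus) plus 100 mg/kg on day +1. Infection was by tail-vein injection of 0.2 ml suspension: C. albicans 3.0 × 10^4, C. neoformans 9.1 × 10^4, A. fumigatus conidia 8.4 × 10^4 CFU/mouse. Drugs were given subcutaneously once daily for 7 days from 2 h post-infection; controls received saline. Groups had 8–10 mice.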

OC(Cn1cncn1)(Cn1cncn1)c1ccc(F)cc1F [FLUCONAZOLE]
0.5 µg/mL: MIC50 (Candida parapsilosis) | MIC50 (Candida tropicalis)
32 µg/mL: MIC (Pichia kudriavzevii [3])
0.125 µg/mL: MIC (Candida albicans [1]) | MIC (Candida dubliniensis)
2 µg/mL: MIC (Cryptococcus neoformans [5]) | MIC50 (Cryptococcus neoformans [13])
1 µg/mL: MIC (Cryptococcus neoformans [4]) | MIC (Trichosporon asahii) | MIC90 (Candida parapsilosis) | MIC90 (Candida tropicalis)
16 µg/mL: MIC (Scedosporium boydii) | MIC (Candida albicans [8]) | MIC (Candida albicans [11])
4 µg/mL: MIC [2] | MIC90 (Cryptococcus neoformans [13])
> 64 µg/mL: MFC (Candida albicans [1]) | MFC (Candida dubliniensis) | MFC [2] | MFC (Cryptococcus neoformans [4]) | MFC (Cryptococcus neoformans [5]) | MFC (Saccharomyces cerevisiae) | MFC (Trichosporon asahii) | MFC (Aspergillus fumigatus [6]) | MIC (Aspergillus fumigatus [6]) | MFC (Scedosporium boydii) | MFC (Rhizopus arrhizus) | MIC (Rhizopus arrhizus) | MFC (Lichtheimia corymbifera) | MIC (Lichtheimia corymbifera) | MIC (Candida albicans [7]) | MIC (Candida albicans [9]) | MIC (Aspergillus fumigatus [14]) | MIC50 (Aspergillus fumigatus [14]) | MIC90 (Aspergillus fumigatus [14])
8 µg/mL: MIC (Saccharomyces cerevisiae)
64 µg/mL: MFC (Pichia kudriavzevii [3]) | MIC (Candida albicans [10]) | MIC50 (Pichia kudriavzevii [12]) | MIC90 (Pichia kudriavzevii [12])

CCCCCOc1ccc(-c2cc(-c3ccc(C(=O)N[C@H]4C[C@@H](O)[C@@H](O)NC(=O)[C@@H]5[C@@H](O)[C@@H](C)CN5C(=O)[C@H]([C@H](O)CC(N)=O)NC(=O)[C@H]([C@H](O)[C@@H](O)c5ccc(O)c(OS(=O)(=O)O)c5)NC(=O)[C@@H]5C[C@@H](O)CN5C(=O)[C@H]([C@@H](C)O)NC4=O)cc3)no2)cc1 [MICAFUNGIN] (X1-[Orn(4R-OH,5R-OH)]T[Hyp][hTyr(3S-OH,4S-OH,3'-OSO3H)][Gln(3R-OH)][Pro(3S-OH,4S-Me)]; lactam 1-C)
4 µg/mL: MIC90 (Candida parapsilosis)
0.699 mg/kg: ED50 (Aspergillus fumigatus [15])
0.0313 µg/mL: MIC (Candida albicans [1]) | MIC (Aspergillus fumigatus [6]) | MIC (Aspergillus fumigatus [14]) | MIC50 (Aspergillus fumigatus [14]) | MIC90 (Aspergillus fumigatus [14])
0.0625 µg/mL: MIC (Candida albicans [7]) | MIC (Candida albicans [8]) | MIC (Candida albicans [10]) | MIC (Candida tropicalis) | MIC50 (Candida tropicalis)
0.5 µg/mL: MIC [2] | MIC (Saccharomyces cerevisiae) | MIC (Scedosporium boydii) | MIC50 (Pichia kudriavzevii [12]) | MIC90 (Pichia kudriavzevii [12])
0.25 µg/mL: MFC (Pichia kudriavzevii [3])
2 µg/mL: MIC50 (Candida parapsilosis)
> 64 µg/mL: MFC (Cryptococcus neoformans [4]) | MIC (Cryptococcus neoformans [4]) | MFC (Cryptococcus neoformans [5]) | MIC (Cryptococcus neoformans [5]) | MFC (Trichosporon asahii) | MIC (Trichosporon asahii) | MFC (Aspergillus fumigatus [6]) | MFC (Scedosporium boydii) | MFC (Rhizopus arrhizus) | MIC (Rhizopus arrhizus) | MFC (Lichtheimia corymbifera) | MIC (Cryptococcus neoformans [13]) | MIC50 (Cryptococcus neoformans [13]) | MIC90 (Cryptococcus neoformans [13])
32 µg/mL: MIC (Lichtheimia corymbifera)
8 µg/mL: MFC (Candida dubliniensis) | MFC [2]
1 µg/mL: MFC (Saccharomyces cerevisiae)
0.125 µg/mL: MFC (Candida albicans [1]) | MIC (Candida dubliniensis) | MIC (Pichia kudriavzevii [3]) | MIC (Candida albicans [9]) | MIC (Candida albicans [11]) | MIC90 (Candida tropicalis)

N=C(N)c1ccc(OCCCC2CCN(CCCOc3ccc(C(=N)N)cc3)CC2)cc1
0.0313 µg/mL: MFC (Cryptococcus neoformans [4]) | MIC90 (Cryptococcus neoformans [13])
2 µg/mL: MIC90 (Aspergillus fumigatus [14])
0.0039 µg/mL: MIC (Cryptococcus neoformans [5])
0.002 µg/mL: MIC [2] | MFC (Pichia kudriavzevii [3]) | MIC90 (Pichia kudriavzevii [12])
0.391 mg/kg: ED50 (Aspergillus fumigatus [15])
0.0156 µg/mL: MFC (Cryptococcus neoformans [5]) | MIC50 (Cryptococcus neoformans [13])
0.5 µg/mL: MIC (Lichtheimia corymbifera)
1 µg/mL: MIC50 (Aspergillus fumigatus [14])
0.0078 µg/mL: MFC [2] | MIC (Cryptococcus neoformans [4])
0.0005 µg/mL: MIC (Candida albicans [8]) | MIC50 (Candida parapsilosis) | MIC90 (Candida parapsilosis) | MIC50 (Candida tropicalis) | MIC90 (Candida tropicalis)
64 µg/mL: MIC (Trichosporon asahii)
0.001 µg/mL: MIC (Candida albicans [1]) | MIC (Candida dubliniensis) | MIC (Pichia kudriavzevii [3]) | MIC (Candida albicans [7]) | MIC (Candida albicans [9]) | MIC (Candida albicans [10]) | MIC (Candida albicans [11]) | MIC50 (Pichia kudriavzevii [12])
> 64 µg/mL: MFC (Candida albicans [1]) | MFC (Candida dubliniensis) | MFC (Saccharomyces cerevisiae) | MIC (Saccharomyces cerevisiae) | MFC (Trichosporon asahii) | MFC (Aspergillus fumigatus [6]) | MFC (Scedosporium boydii) | MFC (Rhizopus arrhizus) | MIC (Rhizopus arrhizus) | MFC (Lichtheimia corymbifera)
4 µg/mL: MIC (Scedosporium boydii)
0.0625 µg/mL: MIC (Aspergillus fumigatus [6])
